According to ChEMBL document CHEMBL2375307, “Synthesis and identification of β-aryloxyquinoline based diversely fluorine substituted N-aryl quinolone derivatives as a new class of antimicrobial, antituberculosis and antioxidant agents” (Eur J Med Chem, 2013):
Converted amounts (≈) assume the structure as drawn.

Key:
Escherichia coli = experiment: Antibacterial activity against Escherichia coli MTCC 443 assessed as growth inhibition after overnight incubation by NCCLS broth microdilution method; format: functional
Method in brief: (§1)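 Broth microdilution per NCCLS in Mueller Hinton broth, compounds diluted in DMSO. Primary screen at 500, 250 and 200 µg/mL; actives retested at 100, 62.5, 50, 25 and 12.5 µg/mL. Tubes incubated overnight at 37 °C. […] Non-growing tubes subcultured overnight at 37 °C to judge bacteriostatic versus bactericidal action.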

[1] = Toxicity in brine shrimps cysts assessed as mortality at 30 ug/mL after 24 hrs relative to control; format: organism-based; conditions: artemia, in vivo
[2] = system: Mycobacterium tuberculosis; experiment: Antitubercular activity against Mycobacterium tuberculosis H37Rv assessed as growth inhibition at 250 ug/mL after 12 to 28 days by Lowenstein-Jensen method relative to control; format: functional; conditions: read-out: GI
Method in brief: (§2)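 Modified Lowenstein-Jensen method. Compound at 250 in DMSO added to liquid L-J medium, then sterilized by inspissation and incubated 24 h at 37 °C. Streaked with H37Rv harvested in 0.85% saline (5 × 10⁴ bacilli/tube) and incubated at 37 °C. Colonies read at 12, 22 and 28 days versus drug-free control; no colonies or <20 colonies scored as inhibition.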

Clostridium tetani = experiment: Antibacterial activity against Clostridium tetani MTCC 449 assessed as growth inhibition after overnight incubation by NCCLS broth microdilution method; format: functional
[3] = Toxicity in brine shrimps cysts assessed as mortality at 50 ug/mL after 24 hrs relative to control; format: organism-based; conditions: artemia, in vivo
[4] = Toxicity in brine shrimps cysts assessed as mortality at 5 ug/ml after 24 hrs relative to control; format: organism-based; conditions: artemia, in vivo
Candida albicans = experiment: Antifungal activity against Candida albicans MTCC 227 assessed as growth inhibition after overnight incubation by NCCLS broth microdilution method; format: functional; method in brief: as §1
Bacillus subtilis = experiment: Antibacterial activity against Bacillus subtilis MTCC 441 assessed as growth inhibition after overnight incubation by NCCLS broth microdilution method; format: functional; method in brief: as §1
Streptococcus pneumoniae = experiment: Antibacterial activity against Streptococcus pneumoniae MTCC 1936 assessed as growth inhibition after overnight incubation by NCCLS broth microdilution method; format: functional; method in brief: as §1
[5] = Toxicity in brine shrimps cysts assessed as mortality at 10 ug/mL after 24 hrs relative to control; format: organism-based; conditions: artemia, in vivo
Vibrio cholerae = experiment: Antibacterial activity against Vibrio cholerae MTCC 3906 assessed as growth inhibition after overnight incubation by NCCLS broth microdilution method; format: functional
Salmonella typhi = experiment: Antibacterial activity against Salmonella typhi MTCC 98 assessed as growth inhibition after overnight incubation by NCCLS broth microdilution method; format: functional, Salmonella enterica subsp. enterica serovar Typhi; conditions: Salmonella enterica
[6] = Toxicity in brine shrimps cysts assessed as mortality at 20 ug/mL after 24 hrs relative to control; format: organism-based; conditions: artemia, in vivo
Aspergillus fumigatus = experiment: Antifungal activity against Aspergillus fumigatus MTCC 3008 assessed as growth inhibition after overnight incubation by NCCLS broth microdilution method; format: functional; method in brief: as §1
[7] = system: Mycobacterium tuberculosis; experiment: Antitubercular activity against Mycobacterium tuberculosis H37Rv assessed as growth inhibition after 12 to 28 days by Lowenstein-Jensen method; format: functional; method in brief: as §2
[8] = Antioxidant activity of the compound assessed as ascorbic acid equivalent of ferric tripyridyl triazine reducing activity at 200 ug/mL after 15 mins by FRAP assay; format: functional
Method in brief: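 FRAP, modified Benzie and Strain method. Fe(III)-TPTZ reagent made with TPTZ in 40 mM HCl, FeCl3 solution and acetate buffer pH 3.6. 200 µL sample solution mixed with 3 mL reagent and held 15 min at 37 °C. Fe(II)-TPTZ read at 593 nm against an ascorbic acid standard, expressed as ascorbic acid equivalents (mmol/100 g compound).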

[9] = Toxicity in brine shrimps cysts assessed as mortality at 40 ug/mL after 24 hrs relative to control; format: organism-based; conditions: artemia, in vivo
[10] = Toxicity in brine shrimps cysts assessed as mortality after 24 hrs relative to control; format: organism-based; conditions: artemia, in vivo

SMILES | MIC (Escherichia coli) [µg/mL] | mortality at 24 h, 30 ug/mL [1] [%] | inhibition of growth at 250 µg/mL [2] [%] | MIC (Clostridium tetani) [µg/mL] | mortality at 24 h, 50 ug/mL [3] [%] | mortality at 24 h, 5 ug/ml [4] [%] | MIC (Candida albicans) [µg/mL] | MIC (Bacillus subtilis) [µg/mL] | MIC (Streptococcus pneumoniae) [µg/mL] | mortality at 24 h, 10 ug/mL [5] [%] | MIC (Vibrio cholerae) [µg/mL] | MIC (Salmonella typhi) [µg/mL] | mortality at 24 h, 20 ug/mL [6] [%] | MIC (Aspergillus fumigatus) [µg/mL] | MIC [7] [µg/mL] | Activity [8] [equiv] | mortality at 24 h, 40 ug/mL [9] [%] | LC50 at 24 h [10] [µg/mL]
N#CC1=C(N)N(c2ccc(F)c(F)c2)C2=C(C(=O)CCC2)C1c1cc2cc(Cl)ccc2nc1Oc1ccc(C#N)cc1 (centres undefined) | 200 (≈ 345 µM) | 70 | 95 | 200 (≈ 345 µM) | 90 | 20 | 1000 (≈ 1720 µM) | 125 (≈ 216 µM) | 200 (≈ 345 µM) | 40 | 100 (≈ 172 µM) | 250 (≈ 431 µM) | 60 | > 1000 | 100 (≈ 172 µM) | 2.97 | 80 | 14.1 (≈ 24.3 µM)
NNC(=O)c1ccncc1 [ISONIAZID] |  |  | 99 |  |  |  |  |  |  |  |  |  |  |  | 0.2 (≈ 1.46 µM) |  |  | 
CC1(C)CC(=O)C2=C(C1)N(c1cccc(C(F)(F)F)c1)C(N)=C(C#N)C2c1cc2cc(Cl)ccc2nc1Oc1ccc(C#N)cc1 (centres undefined) | 125 (≈ 195 µM) | 50 | 98 | 250 (≈ 391 µM) | 80 | 10 | > 1000 | 250 (≈ 391 µM) | 125 (≈ 195 µM) | 20 | 100 (≈ 156 µM) | 125 (≈ 195 µM) | 40 | 1000 (≈ 1560 µM) | 62.5 (≈ 97.6 µM) | 7.13 | 70 | 23.3 (≈ 36.5 µM)
Cc1ccc2nc(Oc3ccc(C#N)cc3)c(C3C(C#N)=C(N)N(c4cccc(C(F)(F)F)c4)C4=C3C(=O)CC(C)(C)C4)cc2c1 (centres undefined) | 100 (≈ 161 µM) | 70 | 93 | 250 (≈ 403 µM) | 90 | 10 | > 1000 | 100 (≈ 161 µM) | 125 (≈ 202 µM) | 30 | 125 (≈ 202 µM) | 100 (≈ 161 µM) | 50 | 1000 (≈ 1610 µM) | 125 (≈ 202 µM) | 339 | 80 | 17.1 (≈ 27.7 µM)
Cc1ccc2nc(Oc3ccc(C#N)cc3)c(C3C(C#N)=C(N)N(c4cc(F)ccc4F)C4=C3C(=O)CC(C)(C)C4)cc2c1 (centres undefined) | 62.5 (≈ 106 µM) | 50 | 99 | 100 (≈ 170 µM) | 80 | 0 | > 1000 | 200 (≈ 340 µM) | 100 (≈ 170 µM) | 10 | 25 (≈ 42.5 µM) | 200 (≈ 340 µM) | 20 | > 1000 | 62.5 (≈ 106 µM) | 13.9 | 70 | 27.5 (≈ 46.8 µM)
N#CC1=C(N)N(c2cccc(C(F)(F)F)c2)C2=C(C(=O)CCC2)C1c1cc2cc(Cl)ccc2nc1Oc1ccc(C#N)cc1 (centres undefined) | 250 (≈ 408 µM) | 40 | 99 | 200 (≈ 327 µM) | 70 | 0 | 1000 (≈ 1630 µM) | 200 (≈ 327 µM) | 62.5 (≈ 102 µM) | 10 | 62.5 (≈ 102 µM) | 200 (≈ 327 µM) | 20 | 1000 (≈ 1630 µM) | 25 (≈ 40.8 µM) | 5.15 | 50 | 37.8 (≈ 61.7 µM)
COc1ccc2nc(Oc3ccc(C#N)cc3)c(C3C(C#N)=C(N)N(c4ccc(F)c(F)c4)C4=C3C(=O)CCC4)cc2c1 (centres undefined) | 500 (≈ 869 µM) |  | 88 | 200 (≈ 347 µM) |  |  | 1000 (≈ 1740 µM) | 200 (≈ 347 µM) | 200 (≈ 347 µM) |  | 250 (≈ 434 µM) | 500 (≈ 869 µM) |  | 1000 (≈ 1740 µM) |  | 369 |  | 
CO[C@H]1/C=C/O[C@@]2(C)Oc3c(C)c(O)c4c(O)c(c(/C=N/N5CCN(C)CC5)c(O)c4c3C2=O)NC(=O)/C(C)=C\C=C\[C@H](C)[C@H](O)[C@@H](C)[C@@H](O)[C@@H](C)[C@H](OC(C)=O)[C@@H]1C [RIFAMPIN] |  |  | 98 |  |  |  |  |  |  |  |  |  |  |  | 40 (≈ 48.6 µM) |  |  | 
Cc1ccc2nc(Oc3ccc(C#N)cc3)c(C3C(C#N)=C(N)N(c4cc(F)ccc4F)C4=C3C(=O)CCC4)cc2c1 (centres undefined) | 100 (≈ 179 µM) |  | 80 | 200 (≈ 357 µM) |  |  | 250 (≈ 447 µM) | 125 (≈ 223 µM) | 250 (≈ 447 µM) |  | 62.5 (≈ 112 µM) | 50 (≈ 89.4 µM) |  | > 1000 |  | 239 |  | 
N#CC1=C(N)N(c2cc(F)ccc2F)C2=C(C(=O)CCC2)C1c1cc2ccccc2nc1Oc1ccc(C#N)cc1 (centres undefined) | 100 (≈ 183 µM) |  | 10 | 125 (≈ 229 µM) |  |  | > 1000 | 100 (≈ 183 µM) | 250 (≈ 458 µM) |  | 200 (≈ 367 µM) | 250 (≈ 458 µM) |  | 250 (≈ 458 µM) |  | 16.4 |  | 
